Reference: PubChem BioAssay AID463186 (The Scripps Research Institute Molecular Screening Center, 2010)
Activity calls are given as the source filed them.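 The calls were made as follows: active = mean luminescence fold change over vehicle of at least 10; inactive = the rest.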

Molecular target: G2/mitotic-specific cyclin-B1 (Homo sapiens) (UniProt P14635)
Assay: cyclin B degradation inhibitors, late-stage follow-up, selectivity assay for Wee1 degradation inhibitor project, cell-based, HeLa, luciferase fusion, luminescence, powder samples (AID 463186)
Details: HeLa cyclin B-luciferase stability, at 0.1 µM, hits give high values
In short: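 Material: HeLa cells with cyclin B–luciferase fusion / Read-out basis: average fold-change versus DMSO vehicle / Replication: quadruplicate wells per compound / Technique: luminescence of luciferase reporter / Compound dosing: single dose, nominal 0.1 µM / Benchmarks: DMSO vehicle-treated cells as reference / Schedule: 48 h transfection, then 20 h compound exposure at 37 °C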

G2/mitotic-specific cyclin-B1 (Homo sapiens), sequence (P14635 whole entry, looked up, the tested form may be a part): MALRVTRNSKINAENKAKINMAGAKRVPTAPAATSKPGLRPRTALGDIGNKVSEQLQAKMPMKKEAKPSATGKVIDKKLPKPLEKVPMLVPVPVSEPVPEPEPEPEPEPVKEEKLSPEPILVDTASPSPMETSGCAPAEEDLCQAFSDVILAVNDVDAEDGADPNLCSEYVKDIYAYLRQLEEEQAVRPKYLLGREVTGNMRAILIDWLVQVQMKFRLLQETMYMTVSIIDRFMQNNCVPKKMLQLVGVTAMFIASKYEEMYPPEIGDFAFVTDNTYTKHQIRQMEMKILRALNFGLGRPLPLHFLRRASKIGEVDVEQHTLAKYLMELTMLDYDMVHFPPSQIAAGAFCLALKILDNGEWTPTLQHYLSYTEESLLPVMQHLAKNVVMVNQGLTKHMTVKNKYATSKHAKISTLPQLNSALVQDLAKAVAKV

Structure (SMILES)	fold change
O=[N+]([O-])c1cccc2[nH]c(CNc3nc(N4CCOCC4)nc4c3ncn4-c3ccsc3)nc12	2.62 (inactive)
c1ccc2[nH]c(CNc3nc(N4CCOCC4)nc4c3ncn4-c3ccsc3)nc2c1	4.15 (inactive)
